Screening results: PubChem, several laboratories
Shown are actives, neighbours in structure and some others; about 2.2% of the full set was active somewhere.
Exocytosis inh = lytic granule exocytosis inhibition; TALL-104 LAMP-1 surface exposure, flow cytometry; cells stimulated with thapsigargin and PMA; inhibition, % at 10 µM; 0.66% of 360,000 active; AID 651702;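 active = inhibition above about 55%, limit read from the data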
ABHD5-PLIN5 inh = ABHD5-PLIN5 protein interaction inhibition. Q00G26+Q8WTS1. 0.78% of 360,000 active. inhibition, % at 4 µM. Split G. princeps luciferase complementation, luminescence, 4 h;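 active = inhibition above the mean inhibition across every tested compound plus 3 SD, cut at about 22% in these data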
PfGluPho inh = PfG6PD (Plasmodium falciparum) enzyme inhibition; PfGluPho enzyme, NADPH resazurin-diaphorase fluorescence; inhibition, % at 20 µM; 0.78% of 350,000 active;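 active = inhibition reaching at least a set limit at 20 µM in the primary screen, cut at about 59% in these data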
HKDC1 inh = inhibitors of human hexokinase HKDC1. recombinant HKDC1, G6PDH/diaphorase resazurin coupled fluorescence. 0.16% of 340,000 active. Q2TB90. inhibition, % at 20 µM;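 active = inhibition above about 35% when tested at 20 µM, limit read from the data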
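Test system: HK5 enzyme. Quantity: 5 µg/mL HK5 final. Reagent: glucose and ATP substrates. Schedule: 90 min reaction incubation at room temperature, dark. Technique: resazurin-to-resorufin fluorescence via G6PDH and diaphorase coupling, 525/613 nm. Control set: DMSO wells with and without enzyme mix.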
ABHD5-PLIN5 conf = confirmation of human ABHD5-PLIN5 interaction inhibitors; shares compounds with ABHD5-PLIN5 inh; biochemical ABHD5-PLIN5 interaction, luminescence; inhibition, % at 4 µM; 67% of 2,200 active; AID 651612; in the data active = inhibition above about 23%
HNF4 counter = HNF4 split-luciferase signal hit, counter-screen; shares compounds with ABHD5-PLIN5 inh; inhibition, % at 4 µM; AID 651674; HNF4 dimerization, luminescence, biochemical; 77% of 2,200 active;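 active = mean inhibition across replicate wells exceeding the computed hit threshold, cut at about 13% in these data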;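 note: light from luciferase halves that rejoin when HNF4 fusion proteins dimerize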
Target sequence (P41235 whole entry, looked up, the tested form may be a part): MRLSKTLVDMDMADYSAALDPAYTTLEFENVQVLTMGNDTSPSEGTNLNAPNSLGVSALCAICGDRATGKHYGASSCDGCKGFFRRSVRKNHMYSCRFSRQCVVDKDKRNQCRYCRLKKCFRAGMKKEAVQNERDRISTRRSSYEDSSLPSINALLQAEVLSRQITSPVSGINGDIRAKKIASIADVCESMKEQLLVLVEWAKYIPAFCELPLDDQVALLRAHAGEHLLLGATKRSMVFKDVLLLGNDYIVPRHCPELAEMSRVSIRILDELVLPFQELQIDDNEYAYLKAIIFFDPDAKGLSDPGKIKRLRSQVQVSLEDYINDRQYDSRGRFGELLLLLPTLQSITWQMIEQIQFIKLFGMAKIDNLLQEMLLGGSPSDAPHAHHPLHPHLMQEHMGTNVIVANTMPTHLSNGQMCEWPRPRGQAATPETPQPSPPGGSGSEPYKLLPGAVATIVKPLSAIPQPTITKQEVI
A number is an active result; n = inactive; x = no result shown; ! = repeats disagree.

SMILES	Exocytosis inh	ABHD5-PLIN5 inh	PfGluPho inh	HKDC1 inh	ABHD5-PLIN5 conf	HNF4 counter
CCOC(=O)Cn1nc(C)c(NC(=O)COc2ccc(OC)cc2)c1C	n	n	n	n	x	x
Cc1ccc(-n2ncc(C(=O)Nc3cc(Cl)ccc3Cl)c2C2CCNCC2)cc1	n	n	n	n	x	x
Cc1sc2nc3ccc(NCc4ccco4)nn3c(=O)c2c1C	n	31.0	n	n	65.9	77.4
Cc1c(Br)c([N+](=O)[O-])nn1CC(=O)N1CCN(C23CC4CC(CC(C4)C2)C3)CC1	n	n	n	n	x	x
O=C(/C=C/c1cn(-c2ccccc2)nc1-c1cccs1)NCCN1CCOCC1	n	32	n	n	n	n
N#C/C(=C\c1ccc(N2CCOCC2)o1)c1nc2ccccc2[nH]1	n	24	n	n	29	51
O=C1C=C(NC2=CC3OC(c4ccccc4)OCC3OC2=O)CCC1 (stereo not given)	n	26	n	n	87	95
C=CCC1(C)C(=O)N(c2ccccc2)c2ccccc21 (stereo not given)	n	32	n	n	n	n
CS(=O)(=O)c1ncc(Cl)c(C(=O)Nc2ccc(OC(F)F)cc2)n1	n	75	n	n	89	103
COc1ccc2[nH]c3c(c2c1)CCN1C(=O)C(CC(=O)NCCC2=CCCCC2)C[C@H](C(=O)N2CCCCC2)[C@@]31C (stereo not given in full)	n	n	n	n	x	x
O=C(CSc1nnc(-c2ccncc2)n1Cc1ccco1)c1ccc(Cl)cc1	n	32.5	n	n	n	29.4
COc1ccc(N(CCC#N)C(=O)/C(C#N)=C\c2cccs2)cc1	n	n	n	n	x	x
C=C1C(=O)O[C@H]2C[C@]3(C)C([C@@H](OC(=O)/C(C)=C/C)[C@H]12)[C@](C)(O)CC[C@H]3O (stereo not given in full)	n	n	n	n	x	x
CCOc1cc(C(c2c(O)nc(SC)[nH]c2=O)c2c(O)nc(SC)[nH]c2=O)ccc1O	n	32	n	n	89	77
Cc1nc2c(o1)CCc1ccccc1C2N1CCN(C)CC1 (stereo not given)	n	57!	n	n	40	n
CC[C@@H]1CC=C[C@H]2[C@H]1C(=O)N(Cc1ccccc1)[C@H]2c1ccoc1	n	23.5	n	n	36.7	34.7
CCn1c(CNC(=O)c2cccnc2)cc2ccccc21	n	n	n	n	x	x
C=CCOc1ccc(C=CC(=O)c2c(O)c(OC)c(OC)c(OC)c2OC)cc1	n	59	n	n	72	56
CCN(CC)CCNC(=O)c1ccc(NC(=O)c2cn(-c3ccccc3)nc2-c2cccs2)cc1	n	35	n	n	n	n
Cc1ccc(NS(=O)(=O)c2c(C)[nH]c(C)c2C(=O)N2CCCC2)cc1Cl	n	n	n	n	x	x
CCc1noc(C)c1C(=O)N1CCC(CCC(=O)Nc2cccc(C)c2)CC1	n	n	n	n	x	x
O=C(O)CCCN1C(=O)/C(=C/c2cn(-c3ccccc3)nc2-c2cccs2)SC1=S	n	37	n	n	n	n
CCS(=O)(=O)N1CCC(C(=O)NCc2cccc(OC)c2)CC1	n	n	n	n	x	x
Cc1ccc(C(=O)NCC(=O)Nc2ccncc2)s1	n	n	n	n	x	x
Cc1c(C(=O)OCC(C)C)[nH]c2c1C(=O)CC(c1ccco1)C2 (stereo not given)	n	28.0	n	n	n	n
SMILES	Exocytosis inh	ABHD5-PLIN5 inh	PfGluPho inh	HKDC1 inh	ABHD5-PLIN5 conf	HNF4 counter
CCOC(=O)C(CCCP(=O)(c1ccccc1)c1ccccc1)(NC(C)=O)C(=O)OCC	n	n	n	n	x	x
COC(C[C@H](O)[C@@H](C)[C@H](O)COCc1ccccc1)OC	n	n	n	n	x	x
Cc1csc(=O)n1CC(=O)OCC(=O)c1ccc(Br)cc1	n	n	n	n	x	x
Nc1nonc1-n1nnc(C(=O)N/N=C/c2cc(Br)cs2)c1-c1ccccc1	n	n	n	n	x	x
CCOc1ccc(N(CC(=O)NCCSCc2ccc(Cl)cc2)S(C)(=O)=O)cc1	n	n	n	n	x	x
N#C/C(=C/c1cccc(O)c1)C(=O)NCc1ccc(Cl)cc1	n	23.7	n	n	63.9	55.1
COc1cccc(/C=C/C(=O)c2ccc(NS(=O)(=O)c3ccc(C)cc3)cc2)c1	n	32	n	n	80	61
O=C(CSc1ncn[nH]1)c1cccc([N+](=O)[O-])c1	n	35	n	n	n	26
O=[N+]([O-])c1ccccc1Oc1ccc(S(=O)(=O)N2CCOCC2)cc1	n	n	n	n	x	x
COc1cc(/C=C/C(=O)c2ccc(C)c([N+](=O)[O-])c2)cc(OC)c1O	n	65	n	n	79	72
CCc1ccccc1NC(=O)CN(C)Cc1c(O)ccc2ccccc12	n	24	n	n	46	88
COC(=O)c1ccc(NC(=O)C2CCCN2C(=O)OCc2ccccc2)cc1 (stereo not given)	n	n	n	n	x	x
COC(=O)c1cc(OC(=O)CCc2ccc(OC)c(OC)c2)cc(C(=O)OC)c1	n	n	n	n	x	x
O=C(O)c1cccc(NC2=C(Cl)C(=O)c3ccccc3C2=O)c1	n	37.9	n	n	38.1	23.9
COc1ccc(-n2c(=O)cc(N3CC(C)OC(C)C3)[nH]c2=O)cc1 (stereo not given)	n	37.2	n	n	n	n
Cn1c2nc(=O)[nH]c(=O)c-2cc2ccccc21	n	n	n	n	x	x
Cn1c(Cl)cnc1C1CC(=O)c2cc(Cl)ccc2O1 (stereo not given)	n	32	n	n	n	49
CCOC(=O)c1ccc(NC(=O)CSc2nc3c(c(=O)n2C)SC(C)C3)cc1 (stereo not given)	n	n	n	n	x	x
O=c1c2cc(N3CCOCC3)ccc2[nH]c(=S)n1Cc1cccc(Cl)c1	n	n	n	n	x	x
O=C(/C=C/c1cccnc1)c1ccc([N+](=O)[O-])cc1	n	57	n	n	89	94
Cc1nc([N+](=O)[O-])c(Br)n1CC(=O)c1ccc(Cl)cc1	n	26.6	n	n	31.1	25.6
Cc1ccccc1NC(=O)c1cccc(C(=O)Nc2ccccc2C)n1	n	n	n	n	x	x
O=S1(=O)c2ccc(Br)cc2N2CCC[C@@H]2CN1Cc1ccccc1	n	n	n	n	x	x
Nc1nsc2ccccc12	n	45	n	n	57	64
Cc1cccc(-n2cnc3c(c2=O)c2nc4ccccc4nc2n3Cc2ccco2)c1	n	30.1	n	n	47.5	69.8
SMILES	Exocytosis inh	ABHD5-PLIN5 inh	PfGluPho inh	HKDC1 inh	ABHD5-PLIN5 conf	HNF4 counter
COc1ccc(-c2ccc(CCC(=O)O)o2)cc1	n	60.5	n	n	n	64.5
CCOC(=O)c1ccc(NC(=O)CSc2nc3c(c(=O)n2CC)SC(C)C3)cc1 (stereo not given)	n	81	n	n	n	n
S=c1[nH]cc(-c2ccccc2)[nH]1	n	n	n	n	x	x
O=Cc1ccccc1OCCCOc1cccc2cccnc12	n	n	n	n	x	x
Cc1onc(-c2ccccc2)c1C(=O)Nc1nnc(CC(C)C)s1	n	n	n	n	x	x
COc1ccc2c(c1)SCCC2=O	n	n	n	n	x	x
